Experimental data taken from ChEMBL document CHEMBL1123291, “Modified di- and tripeptides of the C-terminal portion of oxytocin and vasopressin as possible cognition activation agents” (1986).
Non-standard residues stand in square brackets, D forms with d. Residues, ends and D or L forms follow the SMILES beside them. ξ: configuration not given here. *: point of attachment. Arg(NO2) = N=C(NCCC[C@H](N)C(=O)O)N[N+](=O)[O-]; Cbz = O=C(OCc1ccccc1)*; Boc = CC(C)(C)OC(=O)*; ξK = NCCCCC(N)C(=O)O

How the values were obtained:
Type in all cases: functional
Rattus norvegicus [1] = test: Compound was tested for its ability (% reversal in rats) to reverse electroconvulsive shock-induced amnesia in rodents at a dose of 10 (mg/kg) administered intramuscularly (im)
Outline: (§1)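 Passive avoidance (step-through, lighted vs darkened compartment). […], ECS (20 mA, 1 s) was given transcorneally via saline-soaked electrodes, and maximal hindlimb extension was required. Drug was given im at selected doses 2 h post-training. One hour later, entry latency to the dark side was recorded, with 60 s counted as retention. At least 75% of ECS controls had to be amnesic. Replicates were mostly not run.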

Rattus norvegicus [2] = test: Ability (% reversal in rats) to reverse electroconvulsive shock-induced amnesia in rodents at a dose of 0.0010 (mg/kg) (following i.m. administration); outline: as §1
Rattus norvegicus [3] = test: Compound was tested for its ability (% reversal in rats) to reverse electroconvulsive shock-induced amnesia in rodents at a dose of 1 (mg/kg) administered intramuscularly (im); outline: as §1
Rattus norvegicus [4] = test: Ability (% reversal in rats) to reverse electroconvulsive shock-induced amnesia in rodents at a dose of 0.010 (mg/kg) administered intramuscularly (im); outline: as §1
Rattus norvegicus [5] = test: Compound was tested for its ability (% reversal in rats) to reverse electroconvulsive shock-induced amnesia in rodents at a dose of 100 (mg/kg) administered intramuscularly (im); outline: as §1
Rattus norvegicus [6] = test: Ability (% reversal in rats) to reverse electroconvulsive shock-induced amnesia in rodents at a dose of 0.10 (mg/kg) (following intramuscular dosing); outline: as §1
Mus musculus [7] = test: Ability to reverse electroconvulsive shock-induced amnesia in rodents following 0.1 mg/kg i.m. administration.; conditions: route intramuscular; outline: as §1
Mus musculus [8] = test: Ability to reverse electroconvulsive shock-induced amnesia in rodents following 0.01 mg/kg i.m. administration.; conditions: route intramuscular; outline: as §1
Mus musculus [9] = test: Ability to reverse electroconvulsive shock-induced amnesia in rodents following 1 ug/kg i.m. administration.; outline: as §1

SMILES | Reversal (Rattus norvegicus [1]) | Reversal (Rattus norvegicus [2]) | Reversal (Rattus norvegicus [3]) | Reversal (Rattus norvegicus [4]) | Reversal (Rattus norvegicus [5]) | Reversal (Rattus norvegicus [6]) | Reversal (Mus musculus [7]) | Reversal (Mus musculus [8]) | Reversal (Mus musculus [9])
O=C(NCCCCC(CO)NC(=O)C1CCCN1C(=O)OCc1ccccc1)OCc1ccccc1 (centres undefined) | 20% | 50% | 0% | 40% | 0% | 40% | – | – | –
O=C(NC(Cc1ccccc1)CN1C(=O)C2CCCN2C(=O)C1Cc1c[nH]cn1)c1ccccc1 (centres undefined) | 30% | 0% | 50% | 0% | 83% | 43% | – | – | –
COC(=O)CNC(=O)[C@H](CCCCNC(=O)OC(C)(C)C)NC(=O)[C@@H]1CCCN1C(=O)OCc1ccccc1 (Cbz-Pro-Lys(Boc)-Gly-OMe) | – | – | – | – | – | – | 0% | 54% | 91%
NCCCC[C@H](NC(=O)[C@@H]1CCCN1C(=O)OCc1ccccc1)C(=O)NCC(=O)O (Cbz-Pro-Lys-Gly-OH) | – | – | – | – | – | – | 79% | 79% | 100%
CC(C)(C)OC(=O)N1CCC[C@H]1C(=O)N[C@@H](CCCCNC(=O)OCc1ccccc1)C(=O)NCC(N)=O (Boc-Pro-Lys(Cbz)-Gly-NH2) | – | – | – | – | – | – | 0% | 63% | 91%
CC(C)CC(CSCC(N)=O)NCC1CCCN1C(=O)OCc1ccccc1 (centres undefined) | – | 45% | – | 25% | – | 25% | – | – | –
NC(=O)CNC(=O)COCC1CCCN1C(=O)OCc1ccccc1 (centres undefined) | – | 56% | – | 33% | – | 20% | – | – | –
CC(C)(C)OC(=O)N1CCC[C@H]1C(=O)N[C@@H](CCC/N=C(\N)N[N+](=O)[O-])C(=O)NCC(N)=O (Boc-Pro-[Arg(NO2)]-Gly-NH2) | – | – | – | – | – | – | 33% | 20% | 44%
O=C(NCCCCC(SCC1CCCN1C(=O)OCc1ccccc1)C(=O)[O-])OCc1ccccc1.[Na+] (centres undefined) | – | 45% | – | 12% | – | 45% | – | – | –
NC(=O)CNC(=O)[C@H](CCCCNC(=O)OCc1ccccc1)NCC1CCCN1 (some centres undefined) | 16% | 0% | 16% | 16% | 83% | 33% | – | – | –
Cc1ccc(S(=O)(=O)N2CCCC2CNC(CC(C)C)C(=O)NCC(=O)O)cc1 (centres undefined) | – | 33% | – | 33% | – | 0% | – | – | –
CC(C)C[C@H](NC(=O)[C@@H]1CCCN1)C(=O)NCC(N)=O (H-Pro-Leu-Gly-NH2) | – | 14% | – | 43% | – | 43% | 42% | 33% | 42%
CC(C)CC(OCC1CCCN1C(=O)OCc1ccccc1)C(=O)NCC(=O)O (centres undefined) | – | 29% | – | 71% | – | 43% | – | – | –
CC(C)CC(COCC(N)=O)NC(=O)C1CCCN1C(=O)OCc1ccccc1 (centres undefined) | – | 42% | – | 57% | – | 14% | – | – | –
CC(C)C[C@@H](CSCC(=O)O)NCC1CCCN1C(=O)OCc1ccccc1 (some centres undefined) | 0% | 20% | 60% | 80% | 100% | 60% | – | – | –
CC(C)(C)OC(=O)NCCCC[C@H](NC(=O)[C@@H]1CCCN1C(=O)OCc1ccccc1)C(=O)NCC(N)=O (Cbz-Pro-Lys(Boc)-Gly-NH2) | – | 50% | – | 0% | – | 0% | – | – | –
CCCNC(=O)C(CC(C)C)SCC1CCCN1C(=O)OCc1ccccc1 (centres undefined) | – | 60% | – | 20% | – | 20% | – | – | –
N=C(N)NCCC[C@H](NC(=O)[C@@H]1CCCN1)C(=O)NCC(N)=O (H-Pro-Arg-Gly-NH2) | – | – | – | – | – | – | 30% | 0% | 30%
Cc1ccc(C(=O)NC(CSCC(=O)O)CC(C)C)s1 (centres undefined) | – | 60% | – | 60% | – | 20% | – | – | –
CC(C)(C)OC(=O)NC(CCCCNC(=O)OCc1ccccc1)C(=O)NCC(N)=O (centres undefined) (Boc-[ξK](Cbz)-Gly-NH2) | – | 33% | – | 47% | – | 16% | 35% | 53% | 48%
CC(C)(C)OC(=O)N1CCC[C@H]1C(=O)N[C@@H](CCCN=C(N)N)C(=O)NCC(N)=O (Boc-Pro-Arg-Gly-NH2) | – | – | – | – | – | – | 71% | 43% | 0%
CC(C)CC(COCC(=O)O)NC(=O)C1CCCN1C(=O)OCc1ccccc1 (centres undefined) | – | 29% | – | 0% | – | 0% | – | – | –
